Data: ChEMBL document CHEMBL3091291, “Synthesis and pharmacological characterization of benzenesulfonamides as dual species inhibitors of human and murine mPGES-1” (Bioorg Med Chem, 2013)
Activity calls are given as the source filed them. No cut-off for these calls is given here.

Assays:
[1] = target: T1, Polyunsaturated fatty acid 5-lipoxygenase (Homo sapiens) (UniProt P09917); experiment: Inhibition of calcium ionophore (A23187)-stimulated human 5-LO assessed as reduction of LTB4 production by measuring remaining activity at 100 uM preincubated for 15 mins followed by calcium ionophore (A23187) addition measured after 15 mins by LC-MS/MS analysis
T1 sequence (whole entry): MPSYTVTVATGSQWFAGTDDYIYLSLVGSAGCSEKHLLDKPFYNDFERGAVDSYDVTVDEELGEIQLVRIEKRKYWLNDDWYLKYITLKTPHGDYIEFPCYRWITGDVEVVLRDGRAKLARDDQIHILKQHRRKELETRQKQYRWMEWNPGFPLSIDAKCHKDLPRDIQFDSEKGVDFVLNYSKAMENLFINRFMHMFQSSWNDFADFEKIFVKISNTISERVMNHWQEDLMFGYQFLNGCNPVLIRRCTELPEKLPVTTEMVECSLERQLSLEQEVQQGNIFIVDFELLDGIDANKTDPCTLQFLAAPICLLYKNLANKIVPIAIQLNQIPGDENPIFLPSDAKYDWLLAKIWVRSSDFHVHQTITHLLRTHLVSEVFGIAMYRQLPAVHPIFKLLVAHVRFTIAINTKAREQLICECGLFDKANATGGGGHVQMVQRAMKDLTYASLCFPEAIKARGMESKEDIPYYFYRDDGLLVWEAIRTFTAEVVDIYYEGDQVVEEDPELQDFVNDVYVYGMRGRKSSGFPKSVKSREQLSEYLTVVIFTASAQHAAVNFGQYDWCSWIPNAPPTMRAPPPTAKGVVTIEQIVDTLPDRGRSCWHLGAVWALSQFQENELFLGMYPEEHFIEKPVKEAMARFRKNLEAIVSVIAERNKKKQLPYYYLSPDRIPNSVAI
Summary of the method: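 Heparinized human whole blood (500 µL) preincubated with compound 15 min at 37 °C, then stimulated with 20 µM calcium ionophore A23187 in autologous plasma for 15 min at 37 °C. Plasma spiked with deuterated LTB₄ and HETE internal standards, extracted into ethyl acetate, analysed by LC–MS/MS. Inhibition scored when a level fell by 33% or more versus control.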

[2] = target: T2, Prostaglandin E synthase (Mus musculus) (UniProt Q9JM51); experiment: Inhibition of mPGES-1 in Swiss mouse NIH/3T3 cells using PGH2 as substrate assessed as inhibition of IL-1beta/TNFalpha-stimulated PGE2 production at 5 uM preincubated for 30 mins followed by substrate addition measured after 1 min by LC-MS/MS analysis; format: cell-based
T2 sequence (whole entry): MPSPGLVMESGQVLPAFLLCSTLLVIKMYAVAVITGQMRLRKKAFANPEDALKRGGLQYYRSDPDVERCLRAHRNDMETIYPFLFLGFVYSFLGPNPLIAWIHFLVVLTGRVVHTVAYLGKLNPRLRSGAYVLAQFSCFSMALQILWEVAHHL
Summary of the method: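 Microsomal fraction from HeLa, NIH-3T3 or RAW 264.7 cells, obtained by sonication and ultracentrifugation, resuspended in 0.1 M KPi pH 7.4 with 2.5 mM reduced GSH. Protein at 0.15 mg/mL (HeLa, NIH) or 0.3 mg/mL (RAW) incubated with compound 30 min on ice. Reaction started with 20 µM PGH₂, stopped after 1 min with FeCl₂/citric acid. PGE₂ quantified by SPE and LC–MS/MS. IC50 from four-parameter logistic fit of increasing concentrations.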

[3] = target: T3, Prostaglandin E synthase (Homo sapiens) (UniProt O14684); experiment: Inhibition of mPGES-1 in human HeLa cells using PGH2 as substrate assessed as inhibition of IL-1beta/TNFalpha-stimulated PGE2 production at 1 to 10 uM after 24 hrs by LC-MS/MS analysis; format: cell-based
T3 sequence (whole entry): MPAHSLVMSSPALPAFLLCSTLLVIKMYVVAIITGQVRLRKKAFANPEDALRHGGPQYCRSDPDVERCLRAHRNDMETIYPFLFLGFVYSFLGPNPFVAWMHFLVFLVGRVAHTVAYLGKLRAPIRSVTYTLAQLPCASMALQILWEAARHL
Summary of the method: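 HeLa cells (2 × 10⁴ per well) grown 24 h at 37 °C, then given fresh medium with 1 ng/mL IL-1b + 5 ng/mL TNFa (or PBS for unstimulated control) plus compound (1, 10 or 100 µM) or DMSO for 24 h at 37 °C. Supernatant mixed with H₃PO₄, EDTA and deuterated internal standards; PGE₂ measured by SPE and LC–MS/MS.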

[4] = system: HeLa; experiment: Cytotoxicity against IL-1beta/TNFalpha-stimulated human HeLa cells assessed as cell viability up to 10 uM after 24 hrs by WST-1 assay; format: cell-based
Summary of the method: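 HeLa cells seeded at 3 × 10³ per well in medium with 10% FCS, grown 24 h at 37 °C, then stimulated with IL-1b (1 ng/mL) + TNFa (5 ng/mL) and treated at the same time with compound (1, 10, 100 µM) or DMSO for 24 h. WST-1 reagent then added for 90–150 min; absorbance read at 450 nm against 620 nm reference.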

[5] = target: T4, Prostaglandin G/H synthase 2 (Homo sapiens) (UniProt P35354); experiment: Inhibition of LPS-stimulated COX2 in human whole blood assessed as reduction in PGF2alpha production by measuring remaining activity at 100 uM preincubated for 15 mins followed by LPS addition measured after 24 hrs by LC-MS/MS analysis
T4 sequence (whole entry): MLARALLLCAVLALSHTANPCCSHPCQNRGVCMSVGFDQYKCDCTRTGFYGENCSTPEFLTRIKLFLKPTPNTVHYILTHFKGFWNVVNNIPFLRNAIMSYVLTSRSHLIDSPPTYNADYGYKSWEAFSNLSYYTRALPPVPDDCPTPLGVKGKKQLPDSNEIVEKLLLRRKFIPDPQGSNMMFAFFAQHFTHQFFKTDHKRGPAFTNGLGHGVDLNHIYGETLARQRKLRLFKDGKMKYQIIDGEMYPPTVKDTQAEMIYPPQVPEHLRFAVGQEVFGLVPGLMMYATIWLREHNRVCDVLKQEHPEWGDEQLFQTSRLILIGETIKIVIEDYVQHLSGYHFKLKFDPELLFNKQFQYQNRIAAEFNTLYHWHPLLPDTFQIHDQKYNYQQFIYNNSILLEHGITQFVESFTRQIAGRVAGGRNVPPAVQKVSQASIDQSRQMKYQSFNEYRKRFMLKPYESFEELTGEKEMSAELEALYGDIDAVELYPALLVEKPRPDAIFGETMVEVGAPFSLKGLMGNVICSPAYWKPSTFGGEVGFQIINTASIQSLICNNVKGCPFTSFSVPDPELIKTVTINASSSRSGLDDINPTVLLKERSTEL
Summary of the method: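 Heparinized human whole blood (500 µL) mixed with compound in DMSO, with acetylsalicylic acid added to block COX-1, held 15 min at 37 °C, then stimulated with LPS in autologous plasma to induce COX-2/mPGES-1. After 24 h at 37 °C, samples chilled 5 min on ice; plasma collected, prostaglandins extracted and measured by LC–MS/MS. Remaining activity given relative to vehicle control.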

[6] = target: Prostaglandin G/H synthase 1 (Homo sapiens) (UniProt P23219); experiment: Inhibition of COX1 in human whole blood assessed as reduction in PGD2 production by measuring remaining activity at 100 uM after 1 hr by LC-MS/MS analysis
Sequence of Prostaglandin G/H synthase 1 (Homo sapiens) (P23219 whole entry): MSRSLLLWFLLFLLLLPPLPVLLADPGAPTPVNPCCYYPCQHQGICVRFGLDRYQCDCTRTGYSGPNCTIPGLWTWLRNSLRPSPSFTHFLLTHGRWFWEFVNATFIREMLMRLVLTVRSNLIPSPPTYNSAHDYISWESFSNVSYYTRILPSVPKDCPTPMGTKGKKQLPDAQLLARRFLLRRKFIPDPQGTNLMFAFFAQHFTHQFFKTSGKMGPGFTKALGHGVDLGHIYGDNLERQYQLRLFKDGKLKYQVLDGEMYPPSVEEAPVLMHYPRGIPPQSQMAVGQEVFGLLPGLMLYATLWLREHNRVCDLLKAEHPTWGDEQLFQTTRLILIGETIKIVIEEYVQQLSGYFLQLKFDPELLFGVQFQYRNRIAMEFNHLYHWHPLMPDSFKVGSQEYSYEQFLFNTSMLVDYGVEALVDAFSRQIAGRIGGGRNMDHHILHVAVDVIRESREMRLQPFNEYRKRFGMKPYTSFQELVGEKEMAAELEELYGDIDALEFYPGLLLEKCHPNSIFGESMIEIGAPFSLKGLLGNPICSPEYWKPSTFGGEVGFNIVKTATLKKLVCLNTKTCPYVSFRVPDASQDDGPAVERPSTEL

COc1ccc(CN(CC2CCCCC2)S(=O)(=O)c2ccc(C(=O)O)cc2)cc1
Activity [1]: 60.4%
inhibition [2]: 48.5%
inhibition [3]: inactive
Activity [4]: Non-toxic
Activity [5]: 114%
Activity [6]: 110%

COc1ccc(CN(Cc2ccccc2)S(=O)(=O)c2ccc(C(=O)O)cc2)cc1
Activity [1]: 110%
inhibition [2]: 10.6%
inhibition [3]: inactive
Activity [4]: Non-toxic
Activity [5]: 107%
Activity [6]: 89.2%

O=C(O)c1ccc(S(=O)(=O)N(Cc2ccccc2)Cc2ccc(Oc3ccccc3)cc2)cc1
Activity [1]: 90.8%
inhibition [2]: 65.1%
inhibition [3]: inactive
Activity [4]: Non-toxic
Activity [5]: 92.5%
Activity [6]: 61.5%

O=C(O)c1ccc(S(=O)(=O)N(Cc2ccccc2)Cc2ccc(Nc3ccccc3)cc2)cc1
Activity [1]: 47%
inhibition [2]: 67.9%
inhibition [3]: inactive
Activity [4]: Non-toxic
Activity [5]: 90.9%
Activity [6]: 109%

O=C(O)c1ccc(S(=O)(=O)N(Cc2ccccc2)c2ccc(Oc3ccccc3)cc2)cc1
Activity [1]: 140%
inhibition [2]: 71.2%
inhibition [3]: inactive
Activity [4]: Non-toxic
Activity [5]: 86.8%
Activity [6]: 48.5%
